Measurements published in ChEMBL document CHEMBL1687785, “ampG gene of Pseudomonas aeruginosa and its role in β-lactamase expression” (2010).

Experiments:
[1] = molecular target: Beta-lactamase (Pseudomonas aeruginosa (strain ATCC 15692 / PAO1 / 1C / PRS 101 / LMG12228)) (UniProt P24735); assay: Activity of ampD, […], ampDh2 deficient Pseudomonas aeruginosa PAO1 AmpC assessed as nitrocefin hydrolyzed per mg of protein at 10 ug/ml by UV spectrophotometry
Outline: (§1)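 P. aeruginosa cells induced 2 h with cefoxitin (1, 10 or 25 μg/ml; uninduced control). Crude extracts prepared by sonication. β-Lactamase measured by UV spectrophotometry with 100 μM nitrocefin as substrate. Specific activity given as nmol nitrocefin hydrolyzed per min per mg protein at 30°C, with protein by BCA against BSA standard. Triplicate inductions, averaged.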

[2] = molecular target: Beta-lactamase (Pseudomonas aeruginosa (strain ATCC 15692 / PAO1 / 1C / PRS 101 / LMG12228)) (UniProt P24735); assay: Activity of ampD, […], ampDh2 deficient Pseudomonas aeruginosa PAO1 AmpC at 50 ug/ml assessed as nitrocefin substrate hydrolysis per mg of protein after 2 hrs by UV spectrophotometry
Outline: (§2)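 P. aeruginosa cells induced 2 h with […] cefoxitin. Crude sonicated extracts assayed by UV spectrophotometry with 100 μM nitrocefin substrate. Specific activity is nmol nitrocefin hydrolyzed per min per mg protein at 30°C, with protein by BCA against BSA standard. Triplicate inductions, averaged.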

[3] = molecular target: Beta-lactamase (Pseudomonas aeruginosa (strain ATCC 15692 / PAO1 / 1C / PRS 101 / LMG12228)) (UniProt P24735); assay: Activity of ampG deficient Pseudomonas aeruginosa PAO1 AmpC assessed as nitrocefin hydrolyzed per mg of protein at 10 ug/ml by UV spectrophotometry; outline: as §1
[4] = molecular target: Beta-lactamase (Pseudomonas aeruginosa (strain ATCC 15692 / PAO1 / 1C / PRS 101 / LMG12228)) (UniProt P24735); assay: Activity of ampD, […], ampDh2 and ampG deficient Pseudomonas aeruginosa PAO1 AmpC assessed as nitrocefin hydrolyzed per mg of protein at 25 ug/ml by UV spectrophotometry; outline: as §1
[5] = molecular target: Beta-lactamase AmpC (Enterobacter cloacae) (UniProt P05364); assay: Activity of gentamycin resistant Escherichia coli SNO301-1 AmpC harboring pEC1C carrying ampC, ampR from Enterobacter cloacae at 50 ug/ml assessed as nitrocefin substrate hydrolysis per mg of protein after 2 hrs by UV spectrophotometry
[6] = molecular target: Beta-lactamase AmpC (Enterobacter cloacae) (UniProt P05364); assay: Activity of kanamycin resistant Escherichia coli SNO301-1 AmpC harboring pEC1C carrying ampC, ampR from Enterobacter cloacae at 50 ug/ml assessed as nitrocefin substrate hydrolysis per mg of protein after 2 hrs by UV spectrophotometry
[7] = molecular target: Beta-lactamase AmpC (Enterobacter cloacae) (UniProt P05364); assay: Activity of tetracycline resistant Escherichia coli SNO301-1 AmpC harboring pEC1C carrying ampC, ampR from Enterobacter cloacae at 50 ug/ml assessed as nitrocefin substrate hydrolysis per mg of protein after 2 hrs by UV spectrophotometry
[8] = molecular target: Beta-lactamase (Pseudomonas aeruginosa (strain ATCC 15692 / PAO1 / 1C / PRS 101 / LMG12228)) (UniProt P24735); assay: Activity of ampD, […], ampDh2 and ampG deficient Pseudomonas aeruginosa PAO1 AmpC assessed as nitrocefin hydrolyzed per mg of protein at 1 ug/ml by UV spectrophotometry; outline: as §1
[9] = molecular target: Beta-lactamase (Pseudomonas aeruginosa (strain ATCC 15692 / PAO1 / 1C / PRS 101 / LMG12228)) (UniProt P24735); assay: Activity of Pseudomonas aeruginosa PAK AmpC assessed as nitrocefin hydrolyzed per mg of protein at 10 ug/ml by UV spectrophotometry; outline: as §1
[10] = molecular target: Beta-lactamase (Pseudomonas aeruginosa (strain ATCC 15692 / PAO1 / 1C / PRS 101 / LMG12228)) (UniProt P24735); assay: Activity of ampD, ampDh2, ampDh3 and ampG deficient Pseudomonas aeruginosa PAO1 AmpC harboring pZY0901 conferring resistance to gentamycin at 50 ug/ml assessed as nitrocefin substrate hydrolysis per mg of protein after 2 hrs by UV spectrophotometry; outline: as §2
[11] = molecular target: Beta-lactamase (Pseudomonas aeruginosa (strain ATCC 15692 / PAO1 / 1C / PRS 101 / LMG12228)) (UniProt P24735); assay: Activity of ampD, […], ampDh2 and ampG deficient Pseudomonas aeruginosa PAO1 AmpC assessed as nitrocefin hydrolyzed per mg of protein at 10 ug/ml by UV spectrophotometry; outline: as §1
[12] = molecular target: Beta-lactamase (Pseudomonas aeruginosa (strain ATCC 15692 / PAO1 / 1C / PRS 101 / LMG12228)) (UniProt P24735); assay: Activity of ampD, […], ampDh2 deficient Pseudomonas aeruginosa PAO1 AmpC assessed as nitrocefin hydrolyzed per mg of protein at 1 ug/ml by UV spectrophotometry; outline: as §1
[13] = molecular target: Beta-lactamase (Pseudomonas aeruginosa (strain ATCC 15692 / PAO1 / 1C / PRS 101 / LMG12228)) (UniProt P24735); assay: Activity of Pseudomonas aeruginosa PAO1 AmpC assessed as nitrocefin hydrolyzed per mg of protein at 25 ug/ml by UV spectrophotometry; outline: as §1
[14] = molecular target: Beta-lactamase (Pseudomonas aeruginosa (strain ATCC 15692 / PAO1 / 1C / PRS 101 / LMG12228)) (UniProt P24735); assay: Activity of Pseudomonas aeruginosa PAK AmpC assessed as nitrocefin hydrolyzed per mg of protein at 25 ug/ml by UV spectrophotometry; outline: as §1
[15] = molecular target: Beta-lactamase (Pseudomonas aeruginosa (strain ATCC 15692 / PAO1 / 1C / PRS 101 / LMG12228)) (UniProt P24735); assay: Activity of ampG deficient Pseudomonas aeruginosa PAK AmpC at 50 ug/ml assessed as nitrocefin substrate hydrolysis per mg of protein after 2 hrs by UV spectrophotometry; outline: as §2
[16] = molecular target: Beta-lactamase (Pseudomonas aeruginosa (strain ATCC 15692 / PAO1 / 1C / PRS 101 / LMG12228)) (UniProt P24735); assay: Activity of ampD, […], ampDh2 deficient Pseudomonas aeruginosa PAO1 AmpC assessed as nitrocefin hydrolyzed per mg of protein at 25 ug/ml by UV spectrophotometry; outline: as §1
[17] = molecular target: Beta-lactamase (Pseudomonas aeruginosa (strain ATCC 15692 / PAO1 / 1C / PRS 101 / LMG12228)) (UniProt P24735); assay: Activity of ampD, ampDh2, ampDh3 and ampG deficient Pseudomonas aeruginosa PAO1 AmpC at 50 ug/ml assessed as nitrocefin substrate hydrolysis per mg of protein after 2 hrs by UV spectrophotometry; outline: as §2
[18] = molecular target: Beta-lactamase (Pseudomonas aeruginosa (strain ATCC 15692 / PAO1 / 1C / PRS 101 / LMG12228)) (UniProt P24735); assay: Activity of ampG deficient Pseudomonas aeruginosa PAK AmpC assessed as nitrocefin hydrolyzed per mg of protein at 1 ug/ml by UV spectrophotometry; outline: as §1
[19] = molecular target: Beta-lactamase (Pseudomonas aeruginosa (strain ATCC 15692 / PAO1 / 1C / PRS 101 / LMG12228)) (UniProt P24735); assay: Activity of ampG deficient Pseudomonas aeruginosa PAO1 AmpC assessed as nitrocefin hydrolyzed per mg of protein at 1 ug/ml by UV spectrophotometry; outline: as §1
[20] = molecular target: Beta-lactamase (Pseudomonas aeruginosa (strain ATCC 15692 / PAO1 / 1C / PRS 101 / LMG12228)) (UniProt P24735); assay: Activity of Pseudomonas aeruginosa PAO1 AmpC at 50 ug/ml assessed as nitrocefin substrate hydrolysis per mg of protein after 2 hrs by UV spectrophotometry; outline: as §2
[21] = molecular target: Beta-lactamase (Pseudomonas aeruginosa (strain ATCC 15692 / PAO1 / 1C / PRS 101 / LMG12228)) (UniProt P24735); assay: Activity of ampG deficient Pseudomonas aeruginosa PAK AmpC harboring pZY0908 conferring resistance to gentamycin at 50 ug/ml assessed as nitrocefin substrate hydrolysis per mg of protein after 2 hrs by UV spectrophotometry; outline: as §2
[22] = molecular target: Beta-lactamase (Pseudomonas aeruginosa (strain ATCC 15692 / PAO1 / 1C / PRS 101 / LMG12228)) (UniProt P24735); assay: Activity of ampG deficient Pseudomonas aeruginosa PAO1 AmpC assessed as nitrocefin hydrolyzed per mg of protein at 25 ug/ml by UV spectrophotometry; outline: as §1
[23] = molecular target: Beta-lactamase (Pseudomonas aeruginosa (strain ATCC 15692 / PAO1 / 1C / PRS 101 / LMG12228)) (UniProt P24735); assay: Activity of ampG deficient Pseudomonas aeruginosa PAK AmpC assessed as nitrocefin hydrolyzed per mg of protein at 25 ug/ml by UV spectrophotometry; outline: as §1
[24] = molecular target: Beta-lactamase (Pseudomonas aeruginosa (strain ATCC 15692 / PAO1 / 1C / PRS 101 / LMG12228)) (UniProt P24735); assay: Activity of Pseudomonas aeruginosa PAO1 AmpC assessed as nitrocefin hydrolyzed per mg of protein at 10 ug/ml by UV spectrophotometry; outline: as §1
[25] = molecular target: Beta-lactamase (Pseudomonas aeruginosa (strain ATCC 15692 / PAO1 / 1C / PRS 101 / LMG12228)) (UniProt P24735); assay: Activity of ampG deficient Pseudomonas aeruginosa PAO1 AmpC at 50 ug/ml assessed as nitrocefin substrate hydrolysis per mg of protein after 2 hrs by UV spectrophotometry; outline: as §2
[26] = molecular target: Beta-lactamase (Pseudomonas aeruginosa (strain ATCC 15692 / PAO1 / 1C / PRS 101 / LMG12228)) (UniProt P24735); assay: Activity of ampG deficient Pseudomonas aeruginosa PAK AmpC assessed as nitrocefin hydrolyzed per mg of protein at 10 ug/ml by UV spectrophotometry; outline: as §1
[27] = molecular target: Beta-lactamase (Pseudomonas aeruginosa (strain ATCC 15692 / PAO1 / 1C / PRS 101 / LMG12228)) (UniProt P24735); assay: Activity of Pseudomonas aeruginosa PAK AmpC assessed as nitrocefin hydrolyzed per mg of protein at 1 ug/ml by UV spectrophotometry; outline: as §1
[28] = molecular target: Beta-lactamase (Pseudomonas aeruginosa (strain ATCC 15692 / PAO1 / 1C / PRS 101 / LMG12228)) (UniProt P24735); assay: Activity of Pseudomonas aeruginosa PAK AmpC at 50 ug/ml assessed as nitrocefin substrate hydrolysis per mg of protein after 2 hrs by UV spectrophotometry; outline: as §2
[29] = molecular target: Beta-lactamase (Pseudomonas aeruginosa (strain ATCC 15692 / PAO1 / 1C / PRS 101 / LMG12228)) (UniProt P24735); assay: Activity of Pseudomonas aeruginosa PAO1 AmpC assessed as nitrocefin hydrolyzed per mg of protein at 1 ug/ml by UV spectrophotometry; outline: as §1
[30] = molecular target: Beta-lactamase (Pseudomonas aeruginosa (strain ATCC 15692 / PAO1 / 1C / PRS 101 / LMG12228)) (UniProt P24735); assay: Activity of ampG deficient Pseudomonas aeruginosa PAK AmpC harboring pZY0901 conferring resistance to gentamycin at 50 ug/ml assessed as nitrocefin substrate hydrolysis per mg of protein after 2 hrs by UV spectrophotometry; outline: as §2

Sequence of Beta-lactamase (Pseudomonas aeruginosa (strain ATCC 15692 / PAO1 / 1C / PRS 101 / LMG12228)) (P24735 27-397 limits assumed): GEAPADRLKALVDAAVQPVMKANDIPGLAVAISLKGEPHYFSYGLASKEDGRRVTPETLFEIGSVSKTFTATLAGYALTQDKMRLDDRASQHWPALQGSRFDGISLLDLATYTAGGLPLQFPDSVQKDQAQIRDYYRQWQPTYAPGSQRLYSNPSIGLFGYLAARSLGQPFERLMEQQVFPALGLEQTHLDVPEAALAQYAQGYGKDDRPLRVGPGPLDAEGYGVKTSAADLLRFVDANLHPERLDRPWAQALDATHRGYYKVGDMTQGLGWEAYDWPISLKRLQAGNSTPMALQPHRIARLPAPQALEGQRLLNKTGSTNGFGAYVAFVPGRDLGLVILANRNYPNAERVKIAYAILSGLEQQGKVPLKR
Sequence of Beta-lactamase AmpC (Enterobacter cloacae) (P05364 whole entry, looked up): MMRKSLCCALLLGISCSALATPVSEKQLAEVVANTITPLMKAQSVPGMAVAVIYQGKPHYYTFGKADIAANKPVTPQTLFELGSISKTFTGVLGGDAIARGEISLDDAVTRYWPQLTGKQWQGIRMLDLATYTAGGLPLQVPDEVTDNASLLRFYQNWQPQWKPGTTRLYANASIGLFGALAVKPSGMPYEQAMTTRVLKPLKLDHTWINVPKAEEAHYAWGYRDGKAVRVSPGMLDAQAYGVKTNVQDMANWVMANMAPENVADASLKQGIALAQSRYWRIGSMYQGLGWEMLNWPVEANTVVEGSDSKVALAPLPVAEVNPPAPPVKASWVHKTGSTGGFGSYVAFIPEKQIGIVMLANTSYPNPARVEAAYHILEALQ

In the case of `CO[C@@]1(NC(=O)Cc2cccs2)C(=O)N2C(C(=O)O)=C(COC(N)=O)CS[C@@H]21`, the Activity [1] is reported as 3010 nmol/min, the Activity [2] is reported as 3440 nmol/min and the Activity [3] is reported as 10 nmol/min. It also gave an Activity [4] of 0 nmol/min, an Activity [5] of 3250 nmol/min and an Activity [6] of 3600 nmol/min. The Activity [7] was 38 nmol/min, the Activity [8] was 4 nmol/min and the Activity [9] was 747 nmol/min. The Activity [10] was 8130 nmol/min, the Activity [11] was 8 nmol/min and the Activity [12] was 2980 nmol/min. The Activity [13] was 372 nmol/min, the Activity [14] was 1070 nmol/min and the Activity [15] was 0 nmol/min. The Activity [16] was 3020 nmol/min, the Activity [17] was 0 nmol/min and the Activity [18] was 2 nmol/min. It also gave an Activity [19] of 3 nmol/min, an Activity [20] of 879 nmol/min and an Activity [21] of 1300 nmol/min. It also gave an Activity [22] of 0 nmol/min, an Activity [23] of 0 nmol/min and an Activity [24] of 165 nmol/min. It also gave an Activity [25] of 0 nmol/min, an Activity [26] of 5 nmol/min and an Activity [27] of 152 nmol/min. For the same molecule, the Activity [28] was 1220 nmol/min, the Activity [29] was 36 nmol/min and the Activity [30] was 2570 nmol/min.
